# ChEMBL document CHEMBL1806366, “Synthesis and structure-activity relationship of new 1,5-dialkyl-1,5-benzodiazepines as cholecystokinin-2 receptor antagonists” (Bioorg Med Chem, 2011)
# Activity calls are given as the source filed them. The calls are words filed in the database; no cut-off is given here.
# How the values were obtained:
# Mus musculus [1] = assay: Anxiolytic activity in mouse up to 300 ug/kg, po measured after 60 mins post dose by black/white box test; assay type: functional, organism-based
# Summary of the method: (§1)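 Mice dosed orally 60 min before testing, then placed in the centre of the illuminated white compartment of a two-part black/white box. Time spent exploring the white and black sides recorded; longer time in the white side read as anxiolytic effect. Model used for both potency and duration of action.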
# [2] = Selectivity ratio of pKi for guinea pig brain CCK2 receptor to pKi for rat pancreas CCK1
# Summary of the method: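 Radioligand displacement binding to guinea pig brain membranes (CCK2, incubated at 25 °C) and rat pancreas membranes (CCK1, incubated at 37 °C) with 0.2 nM [³H]-CCK8s. Non-specific binding was defined with L-365,260 (CCK2) or L-364,718 (CCK1). Bound ligand was separated by GF/C filtration and counted by liquid scintillation. Ki values were derived for each subtype, with KD and Bmax taken from separate saturation isotherms.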
# [3] = Solubility of the compound at pH 2.4; assay type: physicochemical; conditions: buffer
# [4] = Displacement of [3H]CCK8 from guinea pig brain CCK2 receptor by liquid scintillation counting; set-up: species or system Cavia porcellus
# Summary of the method: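 Guinea pig brain membranes incubated at 25 °C with [³H]-CCK8s at 0.2 nM; nonspecific binding defined with L-365,260. Bound and free ligand separated by filtration over GF/C filters, then counted by liquid scintillation. Ki calculated using Bmax and KD from separate saturation binding isotherms.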
# [5] = target: T1, Cholecystokinin receptor type A (Rattus norvegicus, UniProt P30551); assay: Displacement of [3H]CCK8 from rat pancreas CCK1 receptor at by liquid scintillation counting
# T1 sequence (P30551 whole entry): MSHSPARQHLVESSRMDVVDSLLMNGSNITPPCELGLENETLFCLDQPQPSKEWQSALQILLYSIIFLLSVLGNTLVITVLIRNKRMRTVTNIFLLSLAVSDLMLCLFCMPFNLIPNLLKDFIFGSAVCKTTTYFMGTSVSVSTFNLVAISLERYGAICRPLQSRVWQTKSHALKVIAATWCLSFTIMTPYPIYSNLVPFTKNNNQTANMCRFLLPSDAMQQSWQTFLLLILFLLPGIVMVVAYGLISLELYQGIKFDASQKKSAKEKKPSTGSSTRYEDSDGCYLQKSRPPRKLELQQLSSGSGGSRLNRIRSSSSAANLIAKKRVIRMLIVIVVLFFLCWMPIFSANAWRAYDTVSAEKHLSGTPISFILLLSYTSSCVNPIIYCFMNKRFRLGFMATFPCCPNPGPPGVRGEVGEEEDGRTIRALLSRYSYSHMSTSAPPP
# Summary of the method: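 Rat pancreas membranes incubated at 37 °C with [³H]-CCK8s at 0.2 nM; nonspecific binding defined with L-364,718. Bound and free ligand separated by filtration over GF/C filters, then counted by liquid scintillation. Ki calculated using Bmax and KD from separate saturation binding isotherms.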
# [6] = (§2) Oral bioavailability in rat administered as methocel suspension; assay type: ADME, organism-based; conditions: in vivo
# Mus musculus [7] = assay: Anxiolytic activity in po dosed mouse measured after 60 mins post dose by black/white box test; assay type: functional; summary of the method: as §1
# [8] = Half life in rat administered as methocel suspension; assay type: ADME, organism-based; conditions: in vivo
# Mus musculus [9] = assay: Anxiolytic activity in po dosed mouse assessed as duration of action of the compound measured after 60 mins post dose by black/white box test; assay type: functional; summary of the method: as §1
# [10] = (§3) Volume of distribution in rat administered as methocel suspension; assay type: ADME, organism-based; conditions: in vivo
# [11] = Volume of distribution in dog administered as methocel suspension; assay type: ADME, organism-based, Canis lupus familiaris; conditions: in vivo
# [12] = Oral bioavailability in dog administered as methocel suspension; assay type: ADME, organism-based, Canis lupus familiaris; conditions: in vivo
# [13] = Clearance in dog administered as methocel suspension; assay type: ADME, organism-based, Canis lupus familiaris; conditions: in vivo
# [14] = Clearance in rat administered as methocel suspension; assay type: ADME, organism-based; conditions: in vivo
# [15] = Half life in dog administered as methocel suspension; assay type: ADME, organism-based, Canis lupus familiaris; conditions: in vivo
# Rattus norvegicus [16] = assay: as §2; assay type: ADME, organism-based; conditions: in vivo
# Rattus norvegicus [17] = assay: as §3; assay type: ADME, organism-based; conditions: in vivo
# [18] = Mus musculus, po, 1 h, read-out: ED50
Structure (SMILES),Ki selectivity ratio (CCK1 Ki / CCK2 Ki) [2],solubility ([3]; read-out: solubility) [µg/mL],pKi [4],Ki [5] [nM],bioavailability [6] [%],half-life [8] [h],Vd [10] [L/kg],Vd [11] [L/kg],bioavailability [12] [%],clearance [13] [mL/min],clearance [14] [mL/min],half-life [15] [h],F (Rattus norvegicus [16]) [%],Vd (Rattus norvegicus [17]) [L/kg],solubility [3] [µg/mL],Activity (Mus musculus [1]),ED50 (Mus musculus [7]; [18]) [µg/kg],Time (Mus musculus [9]) [h],ED50 (Mus musculus [7]) [µg/kg]
CC(C)CCN1C(=O)C(NC(=O)Nc2ccc(O)cc2)C(=O)N(CCN2CCOCC2)c2ccccc21 (racemic),1120,450,8.13,8320,,,,,,,,,,,,inactive,,,
"O=C(Nc1ccccc1)NC1C(=O)N(CCN2CCOCC2)c2ccccc2N(CC23CC4CC(CC(C4)C2)C3)C1=O (single isomer, unassigned; (-))",,230,9.64,2040,,,,,,,,,10,1.1,,,0.002,4,
O=C(Nc1ccccc1)NC1C(=O)N(CCN2CCOCC2)c2ccccc2N(CC23CC4CC(CC(C4)C2)C3)C1=O (racemic),,,9.24,2040,13,1.1,1,4.8,9,34,12,1.6,,,230,,,,0.001

# The next lines start with results.
Ki selectivity ratio (CCK1 Ki / CCK2 Ki) [2],solubility ([3]; read-out: solubility) [µg/mL],pKi [4],Ki [5] [nM],bioavailability [6] [%],half-life [8] [h],Vd [10] [L/kg],Vd [11] [L/kg],bioavailability [12] [%],clearance [13] [mL/min],clearance [14] [mL/min],half-life [15] [h],F (Rattus norvegicus [16]) [%],Vd (Rattus norvegicus [17]) [L/kg],solubility [3] [µg/mL],Structure (SMILES),Activity (Mus musculus [1]),ED50 (Mus musculus [7]; [18]) [µg/kg],Time (Mus musculus [9]) [h],ED50 (Mus musculus [7]) [µg/kg]
759,850,8.36,3310,20,1,3.1,2.5,40,23,37,1.3,,,,CC(C)CCN1C(=O)C(NC(=O)Nc2ccccc2)C(=O)N(CCN(C)C)c2ccccc21 (racemic),,0.041,2,
3240,850,9,3240,5,1.1,2.7,,,,28,,,,,CN(C)CCN1C(=O)C(NC(=O)Nc2ccccc2)C(=O)N(CC23CC4CC(CC(C4)C2)C3)c2ccccc21 (racemic),,0.004,4,
234,450,8.54,676,18,0.38,1.1,1,36,14,34,0.9,,,,CC(C)CCN1C(=O)C(NC(=O)Nc2ccccc2)C(=O)N(CCN2CCOCC2)c2ccccc21 (racemic),,0.011,2,
